Rpn11 block – Rpn11 (human) deubiquitinase inhibition; inhibition, % at 20 µM; human 26S proteasome, Ub4-pepOG fluorescence polarization; 20S core pre-blocked with epoxomicin; 360,000 compounds, 0.59% hits; O00487; AID 588493;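 active = inhibition at 20 µM, scaled to each plate's controls, above about 33%, limit read from the data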
Rin1 Abl inh – human Rin1-Abl interaction inhibition; TR-FRET Rin1/Abl binding, biochemical; 360,000 compounds, 0.4% hits; inhibition, % at 7.35 µM; P00519+Q13671; AID 588664; in the data active = inhibition above about 5%, passing the limit was not always enough
HNF4A DNA FP – change in binding of human HNF4 alpha to DNA; HNF4a-FITC DNA binding, fluorescence polarization, 1 h; activity change, % at 10 µM; 360,000 compounds, 0.3% hits; AID 1224865; in the data active = activity change above about 30%, passing the limit was not always enough
Target sequence (P41235 whole entry, looked up): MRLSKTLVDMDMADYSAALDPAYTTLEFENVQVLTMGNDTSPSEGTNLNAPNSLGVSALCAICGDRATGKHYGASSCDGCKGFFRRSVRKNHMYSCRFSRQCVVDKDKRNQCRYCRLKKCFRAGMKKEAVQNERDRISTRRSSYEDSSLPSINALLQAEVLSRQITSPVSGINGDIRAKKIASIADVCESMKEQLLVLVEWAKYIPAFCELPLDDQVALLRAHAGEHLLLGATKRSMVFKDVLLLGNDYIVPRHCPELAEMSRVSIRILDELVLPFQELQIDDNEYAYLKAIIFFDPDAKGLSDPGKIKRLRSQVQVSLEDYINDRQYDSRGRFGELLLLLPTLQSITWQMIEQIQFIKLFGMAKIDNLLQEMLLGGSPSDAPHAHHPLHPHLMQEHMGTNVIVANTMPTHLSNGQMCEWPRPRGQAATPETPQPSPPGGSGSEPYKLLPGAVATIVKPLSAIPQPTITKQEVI
TPT1 inhibitor – inhibitors of Candida albicans tRNA 2'-phosphotransferase TPT1. recombinant caTPT1, FP RNA substrate dephosphorylation. inhibition, % at 5 µM. 300,000 compounds, 0.81% hits. AID 1962;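 active = inhibition above the mean of all tested compounds plus 3 SD, set per screening campaign, cut at about 24% in these data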;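 note: plate controls were DMSO alone for no effect and ferristatin control at 100 nM for full effect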
CSN deneddyl inh – CSN deneddylation inhibition; inhibition, % at 12.5 µM; Q92905; Purified CSN, SCF-Nedd8-OG deneddylation, fluorescence polarization; 360,000 compounds, 0.38% hits;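 active = pattern-corrected inhibition above about 35%, with an unprinted fluorescence ratio check between 0.5 and 1.5, limit read from the data, passing the limit was not always enough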;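 note: 0% = enzyme with substrate and 100% = substrate without enzyme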
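Assay system: HEK293T-derived human Csn5 enzyme; quantity: 0.24 nM enzyme; medium: Tris/NaCl/DTT buffer, pH 7.5; also added: substrate SCFSkp2-Nedd8OG, 10 nM; doses: 12.5 µM compound; schedule: 90 min reaction at room temperature; signal: FP; read-out: % inhibition of substrate cleavage by Csn5; benchmarks: substrate-only high control, full reaction low control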
Neddylation inh – cullin neddylation inhibition | 360,000 compounds, 0.58% hits | TR-FRET cullin neddylation, biochemical | P61081+Q13564 | inhibition, % at 25 µM | AID 651699; in the data active = inhibition above about 36%
Starred values were filed as active, the others as inactive; / = no result shown; + = active, no number; ! = a repeat was not active. A selection: hits, their analogues and other compounds. The true share with any hit is near 2.4%.

SMILES	Rpn11 block	Rin1 Abl inh	HNF4A DNA FP	TPT1 inhibitor	CSN deneddyl inh	Neddylation inh
O=C(Nc1cccc(S(=O)(=O)N2CCCCC2)c1)c1ccccc1NS(=O)(=O)c1ccc(F)cc1	0	-2	3	2	-4	/
FC(F)(F)C(F)(F)C(F)(F)c1nc2nc(Cl)c(Cl)nc2[nH]1	-23	-7	-10	/	2	-80
Nc1ncnc2c1ncn2[C@@H]1O[C@H](CNCc2c(OCc3ccccc3F)ccc3ccccc23)[C@@H](O)[C@H]1O	-16	-6	4	/	-5	-15
Cc1ccccc1NC(=O)COc1ccccc1C	-7	-2	1	-1	0	-15
O=C(Nc1ccccn1)c1ccc(Br)s1	0	-1	4	-1	-3	-81
CCOC(=O)/C(C#N)=C\c1ccc(O)c(OC)c1	1	2	5	9	2	-13
CCNc1oc(/C=C/c2ccc(OCC)cc2)nc1C#N	0	-3	-1	3	-1	47*
CCOC(=O)C1=C(c2ccccc2)N=c2s/c(=C\c3cccc(O)c3)c(=O)n2C1c1cccs1 (configuration not stated)	7	1	-2	2	-2	19
COc1ccc(/C(C)=N/Nc2nc(C)cc(-c3ccccc3)n2)cc1	-3	-2	1	-2	-4	2
C#CCOCCOCCOCCNc1nc(N2CCN(C(=O)[C@H](CCCCN)n3cc(CN)nn3)CC2)nc(N2CCN(C(=O)[C@H](CCCCN)n3cc(CN)nn3)CC2)n1	-7	2	59*	/	39*	-7
CCOc1cc2[nH]c(=S)n(CCN3CCCCC3CC)c(=O)c2cc1OCC (configuration not stated)	7	0	0	-1	-1	7
Cc1ccccc1NS(=O)(=O)c1ccc(C(=O)OCC(=O)NCC(C)C)cc1	2	3	31*	-2	2	-3
O=C(O)c1ccc(S(=O)(=O)NCC2CCCCC2)cc1	-8	3	72*	/	-3	-10
O=C(NCCN1CCC(n2c(=O)[nH]c3ccccc32)CC1)c1cccc2c1-c1ccccc1C2=O	/	/	1	/	49*	-47
O=C(c1coc(=O)c(Br)c1)N1CCC(C(O)(c2ccccc2)c2ccccc2)CC1	7	-1	2	0	4	45*
COc1ccc(/C=N/n2cnc3c([nH]c4ccc(F)cc43)c2=O)cc1CN1CCCC1	9	-2	7	-4	85*	-17
C#CCOCCOCCOCCNc1nc(N2CCN(C(=O)[C@H](CCCCN)n3cc([C@@H](N)C(C)CC)nn3)CC2)nc(N2CCN(C(=O)[C@H](Cc3cc4ccccc4[nH]3)n3cc([C@@H](N)C(C)CC)nn3)CC2)n1 (some centres not stated)	-9	0	49*	/	21	-30
CSc1ccccc1NC(=O)c1cc2c(=O)n3ccccc3nc2s1	3	-3	1	2	-1	48*
COc1ccc(Cl)cc1NC(=O)CN1C(=O)NC2(CCCC2)C1=O	-4	-1	4	2	3	-5
CN(C)c1ccc(-c2nc3ccccc3c(=O)[nH]2)cc1	0	-6	-1	1	-6	42*
COc1cc(/C=C2/C(=O)N(c3ccc(Br)cc3)N=C2C)cc(OC)c1OC	1	15*	-1	/	2	0
CN1Cc2c(N3CCOCC3)nc3sc(C#N)c(N)c3c2CC1(C)C	3	-6	3	-4	-1	/
Cc1cc(C)cc(SCc2noc(C(=O)NCCCN3CCOCC3)c2C(=O)NCCCN2CCOCC2)c1	-1	-2	2	0	-5	-17
COc1cccc2cc(C(=O)NNC(=O)c3ccc(Br)cc3)c(=O)oc12	15	4	1	1	110*	-5
CCc1ccc(/C=N/N2CCN(c3ccccn3)CC2)cc1	-20	-2	61*	3	1	-9
SMILES	Rpn11 block	Rin1 Abl inh	HNF4A DNA FP	TPT1 inhibitor	CSN deneddyl inh	Neddylation inh
COc1ccc([C@H]2CC(=O)C=C(c3ccc(Cl)c(C(F)(F)F)c3)C2)cc1	2	-1	-3	/	-1	-36
Cc1ccc(CN2CC(C(=O)N(Cc3nnc(-c4ccccc4Cl)o3)C3CC3)CC2=O)cc1 (configuration not stated)	0	-1	0	2	0	14
COc1ccccc1/C=N/NC(=O)c1ccccc1NS(=O)(=O)c1ccc(C)cc1	-6	2	3	-2	-8	52*
Cc1cc(C(=O)N/N=C/c2ccc(-c3ccc([N+](=O)[O-])cc3Cl)o2)n[nH]1	-12	-4	4	14	46*	-14
O=C(Nc1sc2c(c1C(=O)NCCO)CCCC2)c1ccco1	-2	-1	-1	1	-3	40*
CC(C)C1C(C#N)=C(N)SC(N)=C1C#N	5	-1	-2	16	2	-22
Cn1nc(C(F)(F)F)cc1-c1ccc(/C=C(\C#N)C(=O)c2ccccc2)s1	/	-5	1	9	68*	0
O=C(Cn1ncc2c1-c1ccccc1OC2)Nc1ccc(S(=O)(=O)N2CCCCC2)cc1	3	12*	2	-4	6	-4
COc1ccccc1NC(=O)Cn1nnc(-c2ccccc2NC(=O)c2cccs2)n1	31	2	0	2	37*	20
C#CCOCCOCCOCCNc1nc(N2CCN(C(=O)CCCCCCCCCCNC(=O)[C@@H](CCSC)n3cc(CCO)nn3)CC2)nc(N2CCN(C(=O)CCCCCCCCCCNC(=O)[C@@H]([C@H](C)O)n3cc(C)nn3)CC2)n1	0	7	0	-1	1	-9
c1ccc(-c2nccc(-c3ccc(-n4cnc5ccccc54)cc3)n2)cc1	1	-1	-2	-4	73*	-38
CC[C@@H]1C(c2ccccc2)=NN(c2ccccc2)[C@H]1C(=O)N1CCOC1=O	5	-1	2	/	1	49*
COc1ccccc1CCN=C(N)NS(=O)(=O)c1ccc(C)c(C)c1	3	4	0	0	-1	1
CCOc1ccc(-c2nc3scc(-c4cccs4)c3c(=O)[nH]2)cc1	11	2	6	-1	7	40*
O=C(CCSCCC(=O)Nc1c(F)c(F)c(F)c(F)c1F)Nc1c(F)c(F)c(F)c(F)c1F	4	1	1	-1	0	-6
CCCCCN1C(=O)/C(=C/c2c(N3CCc4ccccc4C3)nc3ccccn3c2=O)SC1=S	/	2	98	82*	64	-11
CCCSc1nc2sc3c(c2c(=O)[nH]1)CCN(Cc1ccccc1)C3	65*	-3	17	82*	12	16
Cc1cc(=O)nc2c3ccccc3n(CC(=O)NC(C)c3ccc4c(c3)OCCO4)n12 (configuration not stated)	0	2	2	2	0	0
CC(C)Nc1ncnc2c1ncn2[C@H]1CN(CCN2CCOCC2)C[C@@H](CO)O1	1	3	1	/	3	6
CCCC(C(=O)Nc1ccc(S(=O)(=O)Nc2ncccn2)cc1)c1ccccc1 (configuration not stated)	2	-1	34*	-3	0	14
Nn1c(SCC(=O)N2CCOCC2)nnc1-c1cccnc1	-2	1	0	/	0	-4
COC(=O)CCCC1=CC2=CC(=O)C(C)(OC(=O)C3CCCC3)C(=O)C2=CO1 (configuration not stated)	/	/	/	2	/	/
